Laboratory results published in ChEMBL document CHEMBL1158565, “Antagonism of 4-substituted 1,4-dihydropyridine-3,5-dicarboxylates toward voltage-dependent L-type Ca2+ channels Ca V 1.3 and Ca V 1.2” (Bioorg Med Chem, 2010).

Assays:
[1] = molecular target: Voltage-dependent L-type calcium channel subunit alpha-1C (Oryctolagus cuniculus, UniProt P15381); test: Antagonist activity at rabbit Cav1.2 expressed in HEK293 cells assessed as inhibition of voltage pulse-induced calcium current by FLIPR calcium 4 assay; type: functional, cell-based
Sequence of Voltage-dependent L-type calcium channel subunit alpha-1C (P15381 whole entry): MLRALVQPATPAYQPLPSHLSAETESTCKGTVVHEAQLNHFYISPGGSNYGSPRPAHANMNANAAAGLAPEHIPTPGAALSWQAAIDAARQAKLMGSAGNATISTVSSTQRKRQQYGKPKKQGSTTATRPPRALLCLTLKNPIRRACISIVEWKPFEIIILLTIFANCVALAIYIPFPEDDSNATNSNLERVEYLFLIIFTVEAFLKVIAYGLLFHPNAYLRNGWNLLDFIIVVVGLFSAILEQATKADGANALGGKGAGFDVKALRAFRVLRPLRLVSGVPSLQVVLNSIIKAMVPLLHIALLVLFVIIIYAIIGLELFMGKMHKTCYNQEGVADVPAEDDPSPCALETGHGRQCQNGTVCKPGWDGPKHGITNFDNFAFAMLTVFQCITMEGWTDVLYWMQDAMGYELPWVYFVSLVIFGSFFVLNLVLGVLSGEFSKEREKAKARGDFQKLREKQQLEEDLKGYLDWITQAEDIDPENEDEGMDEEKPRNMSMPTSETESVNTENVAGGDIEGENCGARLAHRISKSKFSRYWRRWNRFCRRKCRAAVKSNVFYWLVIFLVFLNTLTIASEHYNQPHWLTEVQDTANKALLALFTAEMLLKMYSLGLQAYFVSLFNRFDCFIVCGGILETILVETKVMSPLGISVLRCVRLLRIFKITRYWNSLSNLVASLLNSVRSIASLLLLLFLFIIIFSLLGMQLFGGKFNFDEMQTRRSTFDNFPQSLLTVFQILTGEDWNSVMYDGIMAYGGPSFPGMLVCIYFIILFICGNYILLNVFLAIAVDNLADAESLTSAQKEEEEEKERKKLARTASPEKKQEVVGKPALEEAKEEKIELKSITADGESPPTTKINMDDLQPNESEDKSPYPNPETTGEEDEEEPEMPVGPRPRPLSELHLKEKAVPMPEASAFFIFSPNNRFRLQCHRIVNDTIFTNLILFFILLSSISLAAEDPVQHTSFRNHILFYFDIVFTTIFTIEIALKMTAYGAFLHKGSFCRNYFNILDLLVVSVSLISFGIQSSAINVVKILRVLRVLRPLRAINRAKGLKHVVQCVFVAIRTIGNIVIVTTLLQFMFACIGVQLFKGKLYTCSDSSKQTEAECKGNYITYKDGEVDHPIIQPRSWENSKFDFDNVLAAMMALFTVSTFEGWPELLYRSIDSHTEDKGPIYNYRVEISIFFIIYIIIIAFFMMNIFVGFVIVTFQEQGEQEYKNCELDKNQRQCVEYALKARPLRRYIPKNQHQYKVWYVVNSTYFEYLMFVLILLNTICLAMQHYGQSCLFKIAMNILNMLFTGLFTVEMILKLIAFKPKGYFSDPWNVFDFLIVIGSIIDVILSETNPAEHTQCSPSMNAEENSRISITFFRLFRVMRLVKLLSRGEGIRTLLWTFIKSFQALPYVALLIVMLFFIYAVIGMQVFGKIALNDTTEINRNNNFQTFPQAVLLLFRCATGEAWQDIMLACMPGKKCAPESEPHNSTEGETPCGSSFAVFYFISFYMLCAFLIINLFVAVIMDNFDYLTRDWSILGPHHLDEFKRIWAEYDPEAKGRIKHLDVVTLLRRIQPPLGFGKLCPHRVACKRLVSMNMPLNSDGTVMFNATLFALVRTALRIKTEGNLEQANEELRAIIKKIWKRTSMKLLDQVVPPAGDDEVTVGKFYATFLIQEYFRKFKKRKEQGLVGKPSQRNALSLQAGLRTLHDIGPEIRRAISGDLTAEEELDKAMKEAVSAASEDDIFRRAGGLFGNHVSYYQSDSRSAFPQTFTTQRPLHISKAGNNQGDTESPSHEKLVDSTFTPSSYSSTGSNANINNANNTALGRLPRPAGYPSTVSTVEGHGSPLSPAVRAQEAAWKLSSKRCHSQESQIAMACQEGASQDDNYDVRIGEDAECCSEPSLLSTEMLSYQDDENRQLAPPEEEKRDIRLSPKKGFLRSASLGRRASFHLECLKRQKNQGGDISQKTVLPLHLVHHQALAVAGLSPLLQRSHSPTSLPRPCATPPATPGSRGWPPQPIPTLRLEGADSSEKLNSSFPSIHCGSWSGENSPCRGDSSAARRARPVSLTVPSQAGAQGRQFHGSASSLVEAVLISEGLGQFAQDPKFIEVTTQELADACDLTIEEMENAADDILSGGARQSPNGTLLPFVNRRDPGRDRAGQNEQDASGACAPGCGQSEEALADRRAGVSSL
Summary of the method: (§1)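 HEK293 lines stably expressing Cavβ3 and Cavα2δ-1 plus Cav1.2 α1C (rabbit) or Cav1.3 α1D (rat) were selected with zeocin/hygromycin. Calcium signals were read by FLIPR with Calcium 4 dye. IC50 came from 11-point dose-response curves. Signal percentage error (SD/mean) was 6.4% for Cav1.2 and 4.1% for Cav1.3 cells.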

[2] = molecular target: Voltage-dependent L-type calcium channel subunit alpha-1D (Rattus norvegicus, UniProt P27732); test: Antagonist activity at rat Cav1.3 expressed in HEK293 cells assessed as inhibition of voltage pulse-induced calcium current by FLIPR calcium 4 assay; type: functional, cell-based; summary of the method: as §1
Sequence of Voltage-dependent L-type calcium channel subunit alpha-1D (P27732 whole entry): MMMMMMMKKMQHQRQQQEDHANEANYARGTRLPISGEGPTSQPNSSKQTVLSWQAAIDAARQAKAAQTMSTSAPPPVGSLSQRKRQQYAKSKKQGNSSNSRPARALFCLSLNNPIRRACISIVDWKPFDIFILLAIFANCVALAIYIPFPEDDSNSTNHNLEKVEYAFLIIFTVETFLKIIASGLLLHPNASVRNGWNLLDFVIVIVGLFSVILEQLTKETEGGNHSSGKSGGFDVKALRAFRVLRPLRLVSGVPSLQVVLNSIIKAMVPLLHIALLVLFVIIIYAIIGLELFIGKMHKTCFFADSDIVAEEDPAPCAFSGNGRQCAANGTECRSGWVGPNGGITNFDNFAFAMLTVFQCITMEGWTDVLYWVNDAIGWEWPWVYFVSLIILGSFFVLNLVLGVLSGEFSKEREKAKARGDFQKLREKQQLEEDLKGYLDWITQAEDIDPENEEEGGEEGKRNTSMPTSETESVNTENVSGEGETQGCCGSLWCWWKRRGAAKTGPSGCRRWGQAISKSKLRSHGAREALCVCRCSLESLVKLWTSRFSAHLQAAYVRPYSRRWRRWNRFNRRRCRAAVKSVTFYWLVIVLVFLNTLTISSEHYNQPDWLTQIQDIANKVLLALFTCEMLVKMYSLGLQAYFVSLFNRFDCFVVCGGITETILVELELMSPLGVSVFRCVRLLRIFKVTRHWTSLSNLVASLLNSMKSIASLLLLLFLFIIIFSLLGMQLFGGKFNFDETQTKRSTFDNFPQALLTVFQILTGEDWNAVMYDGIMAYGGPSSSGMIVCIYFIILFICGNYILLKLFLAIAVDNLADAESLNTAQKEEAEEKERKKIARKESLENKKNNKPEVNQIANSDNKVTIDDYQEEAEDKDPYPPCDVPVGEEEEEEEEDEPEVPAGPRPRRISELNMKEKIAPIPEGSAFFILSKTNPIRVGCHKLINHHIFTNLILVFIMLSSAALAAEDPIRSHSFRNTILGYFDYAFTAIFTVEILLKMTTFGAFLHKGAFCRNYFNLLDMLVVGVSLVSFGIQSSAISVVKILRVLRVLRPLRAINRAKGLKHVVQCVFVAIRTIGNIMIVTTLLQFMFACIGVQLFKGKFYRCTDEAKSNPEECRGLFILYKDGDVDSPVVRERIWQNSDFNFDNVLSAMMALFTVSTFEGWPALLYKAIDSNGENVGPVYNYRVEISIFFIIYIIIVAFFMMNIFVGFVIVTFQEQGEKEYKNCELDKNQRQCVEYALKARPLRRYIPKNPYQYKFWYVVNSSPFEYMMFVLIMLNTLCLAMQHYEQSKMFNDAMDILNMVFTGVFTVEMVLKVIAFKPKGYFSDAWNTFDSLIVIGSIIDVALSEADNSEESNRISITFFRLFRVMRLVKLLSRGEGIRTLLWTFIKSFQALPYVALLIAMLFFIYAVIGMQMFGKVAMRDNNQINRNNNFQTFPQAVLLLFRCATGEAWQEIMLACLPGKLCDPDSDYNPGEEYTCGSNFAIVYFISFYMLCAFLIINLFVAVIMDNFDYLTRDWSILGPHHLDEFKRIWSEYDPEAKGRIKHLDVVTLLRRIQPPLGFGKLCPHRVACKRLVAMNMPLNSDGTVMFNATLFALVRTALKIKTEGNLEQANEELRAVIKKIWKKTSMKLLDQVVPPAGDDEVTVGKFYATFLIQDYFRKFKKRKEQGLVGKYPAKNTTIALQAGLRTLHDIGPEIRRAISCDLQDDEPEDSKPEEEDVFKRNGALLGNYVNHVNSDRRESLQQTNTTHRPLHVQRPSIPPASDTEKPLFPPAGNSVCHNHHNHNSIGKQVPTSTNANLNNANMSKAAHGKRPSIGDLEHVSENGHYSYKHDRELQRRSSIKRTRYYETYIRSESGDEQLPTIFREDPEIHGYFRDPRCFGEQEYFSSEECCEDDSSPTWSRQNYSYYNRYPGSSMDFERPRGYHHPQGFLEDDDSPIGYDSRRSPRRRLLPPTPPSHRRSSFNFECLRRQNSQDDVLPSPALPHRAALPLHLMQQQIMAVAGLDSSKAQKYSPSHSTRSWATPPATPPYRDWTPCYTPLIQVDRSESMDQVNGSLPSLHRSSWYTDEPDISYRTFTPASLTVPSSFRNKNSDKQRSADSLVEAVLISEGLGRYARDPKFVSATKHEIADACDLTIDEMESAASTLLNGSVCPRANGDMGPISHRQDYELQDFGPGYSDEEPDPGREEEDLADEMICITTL

Structure (SMILES) | IC50 [2] | IC50 [1]
COC(=O)C1=C(C)NC(C)=C(C(=O)OCCCCc2ccccc2)C1c1cccc([N+](=O)[O-])c1 (stereo unspecified) | 38 nM | 10 nM
COC(=O)C1=C(C)NC(C)=C(C(=O)OC/C=C/c2ccccc2)C1c1cccc([N+](=O)[O-])c1 (stereo unspecified) [PRANIDIPINE] | 37 nM | 37 nM
COC(=O)C1=C(C)NC(C)=C(C(=O)OCc2cccc(F)c2)C1c1cccc([N+](=O)[O-])c1 (stereo unspecified) | 28 nM | 22 nM
CCOC(=O)C1=C(C)NC(C)=C(C(=O)OCC)C1c1cccc(F)c1F | 10 nM | 15 nM
CCOC(=O)C1=C(C)NC(COC)=C(C(=O)OC)C1c1ccccc1[N+](=O)[O-] (stereo unspecified) | 790 nM | 1760 nM
CCOC(=O)C1=C(C)NC(C)=C(C(=O)OCC)C1c1ccc(F)cc1F | 58 nM | 20 nM
COC(=O)C1=C(C)NC(C)=C(C(=O)OCc2ccc(F)c(F)c2)C1c1cccc([N+](=O)[O-])c1 (stereo unspecified) | 20 nM | 7 nM
COC(=O)C1=C(C)NC(C)=C(C(=O)OCc2ccc(OC)cc2)C1c1cccc([N+](=O)[O-])c1 (stereo unspecified) | 79 nM | 51 nM
COC(=O)C1=C(C)NC(C)=C(C(=O)OCc2cccs2)C1c1cccc([N+](=O)[O-])c1 (stereo unspecified) | 23 nM | 31 nM
CCOC(=O)C1=C(C)NC(C)=C(C(=O)OCC)C1c1ccccc1SC | 15 nM | 8 nM
COC(=O)C1=C(C)NC(C)=C(C(=O)OCc2cc([N+](=O)[O-])cc([N+](=O)[O-])c2)C1c1cccc([N+](=O)[O-])c1 (stereo unspecified) | 40 nM | 55 nM
COC(=O)C1=C(C)NC(C)=C(C(=O)OC2Cc3ccccc3C2)C1c1cccc([N+](=O)[O-])c1 (stereo unspecified) | 43 nM | 72 nM
COC(=O)C1=C(C)NC(C)=C(C(=O)OCCc2ccc(Cl)cc2)C1c1cccc([N+](=O)[O-])c1 (stereo unspecified) | 39 nM | 8 nM
COC(=O)C1=C(C)NC(C)=C(C(=O)OC2C=CCCC2)C1c1cccc([N+](=O)[O-])c1 (stereo unspecified) | 10 nM | 10 nM
CCOC(=O)C1=C(C)NC(C)=C(C(=O)OCC)C1(C)c1ccccc1 | 2140 nM | 630 nM
COC(=O)C1=C(C)NC(C)=C(C(=O)OCCCOc2ccccc2)C1c1cccc([N+](=O)[O-])c1 (stereo unspecified) | 11 nM | 9 nM
C=CCOC(=O)C1=C(C)NC(C)=C(C(=O)OCC)C1c1ccc2ccccc2c1 (stereo unspecified) | 2160 nM | 1310 nM
COC(=O)C1=C(C)NC(C)=C(C(=O)OCc2ccco2)C1c1cccc([N+](=O)[O-])c1 (stereo unspecified) | 15 nM | 20 nM
CCOC(=O)C1=C(C)NC(/C=C/c2ccc([N+](=O)[O-])cc2)=C(C(=O)OCC)C1c1cccc([N+](=O)[O-])c1 (stereo unspecified) | 2060 nM | 1940 nM

Structure (SMILES) | IC50 [2] | IC50 [1]
COC(=O)C1=C(C)NC(C)=C(C(=O)OCc2ccc(OC)c(OC)c2)C1c1cccc([N+](=O)[O-])c1 (stereo unspecified) | 117 nM | 112 nM
C=CCOC(=O)C1=C(C)NC(C)=C(C(=O)OC)C1c1ccccc1[N+](=O)[O-] (stereo unspecified) | 10 nM | 8 nM
COC(=O)C1=C(C)NC(C)=C(C(=O)OC)C1c1ccccc1SC | 35 nM | 8 nM
COC(=O)C1=C(C)NC(C)=C(C(=O)OCc2ccc3c(c2)OCO3)C1c1cccc([N+](=O)[O-])c1 (stereo unspecified) | 22 nM | 13 nM
CCOC(=O)C1=C(C)NC(C)=C(C(=O)OCc2ccc([N+](=O)[O-])cc2)C1c1cccc([N+](=O)[O-])c1 (stereo unspecified) | 140 nM | 130 nM
CCOC(=O)C1=C(C)NC2=C(C(=O)OC2)C1c1cccc([N+](=O)[O-])c1 (stereo unspecified) | > 4000 nM | > 4000 nM
COC(=O)C1=C(C)NC(C)=C(C(=O)OCc2ccccc2)C1c1cccc([N+](=O)[O-])c1 (stereo unspecified) | 15 nM | 25 nM
COC(=O)C1=C(C)NC(C)=C(C(=O)OCc2c(Cl)cc(Cl)cc2Cl)C1c1cccc([N+](=O)[O-])c1 (stereo unspecified) | 34 nM | 10 nM
COCC1=C(C(=O)OC)C(c2cccc([N+](=O)[O-])c2)C(C(=O)OC)=C(C)N1 (stereo unspecified) | 350 nM | 115 nM
CCOC(=O)C1=C(C)NC(C)=C(C(C)=O)C1c1ccc2ccccc2c1 (stereo unspecified) | 2320 nM | 2220 nM
COC(=O)C1=C(C)NC(C)=C(C(=O)OCCC(c2ccccc2)c2ccccc2)C1c1cccc([N+](=O)[O-])c1 (stereo unspecified) | 270 nM | 100 nM
COC(=O)C1=C(C)NC(C)=C(C(=O)OCC(C)[N+](=O)[O-])C1c1cccc([N+](=O)[O-])c1 (stereo unspecified) | 111 nM | 108 nM
CC1=C(C#N)C(c2cccc(F)c2F)C(C#N)=C(C)N1 | 1150 nM | 1610 nM
COC(=O)C1=C(C)NC(C)=C(C(=O)OCCCCc2ccc(OC)cc2)C1c1cccc([N+](=O)[O-])c1 (stereo unspecified) | 38 nM | 17 nM
CCOC(=O)C1=C(C)NC(CN2CCN(c3ccccc3)CC2)=C(C(=O)OCC)C1c1cccc([N+](=O)[O-])c1 (stereo unspecified) | 610 nM | 630 nM
COC(=O)C1=C(C)N=C(C)/C(=C(/O)OC)C1(C)c1ccccc1 (stereo unspecified) | 2310 nM | 1470 nM
COC(=O)C1=C(C)NC(C)=C(C(=O)OCc2ccc(-c3ccccc3)cc2)C1c1cccc([N+](=O)[O-])c1 (stereo unspecified) | 74 nM | 69 nM
COC(=O)C1=C(C)NC(C)=C(C(=O)OCC23CC4CC(C)(CC(C)(C4)C2)C3)C1c1cccc([N+](=O)[O-])c1 (stereo unspecified) | 5070 nM | 685 nM

Second part, led by results:

IC50 [2] | Structure (SMILES) | IC50 [1]
211 nM | CCOC(=O)C1=C(C)NC(C)=C(C(=O)OCCC#N)[C@H]1c1cccc([N+](=O)[O-])c1 | 51 nM
105 nM | CCCC1=C(C(=O)OCC)C(c2cccc([N+](=O)[O-])c2)C(C(=O)OCC)=C(C)N1 (stereo unspecified) | 18 nM
78 nM | COC(=O)C1=C(C)NC(C)=C(C(=O)OCCC#N)C1c1cccc([N+](=O)[O-])c1 (stereo unspecified) | 26 nM
130 nM | CCCCCOC(=O)C1=C(C)NC(C)=C(C(=O)OCC)C1c1cccc([N+](=O)[O-])c1 (stereo unspecified) | 49 nM
37 nM | CCOC(=O)C1=C(C)NC(COC(C)=O)=C(C(=O)OCC)C1c1cccc([N+](=O)[O-])c1 (stereo unspecified) | 10 nM
45 nM | CCOC(=O)C1=C(C)NC(/C=C/C#N)=C(C(=O)OCC)C1c1cccc([N+](=O)[O-])c1 (stereo unspecified) | 22 nM
13900 nM | CCOC(=O)C1=C(C)NC(C)=C(C(=O)OC=O)C1c1cccc([N+](=O)[O-])c1 (stereo unspecified) | 33300 nM
399 nM | COC(=O)C1=C(C)NC(C)=C(C(=O)OCCC#N)[C@@H]1c1cccc([N+](=O)[O-])c1 | 262 nM
46 nM | COC(=O)C1=C(C)NC(C)=C(C(=O)OCCOc2ccccc2Cl)C1c1cccc([N+](=O)[O-])c1 (stereo unspecified) | 19 nM
213 nM | CCOC(=O)C1=C(C)NC(C=CC(=O)OC)=C(C(=O)OCC)C1c1cccc([N+](=O)[O-])c1 (mixture of isomers) | 313 nM
550 nM | COC(=O)C1=C(C)NC(C)=C(C(=O)OCCNC(=O)C(F)(F)F)C1c1cccc([N+](=O)[O-])c1 (stereo unspecified) | 410 nM
15 nM | C=CCOC(=O)C1=C(C)NC(C)=C(C(=O)OCC)C1c1cccc([N+](=O)[O-])c1 (stereo unspecified) | 25 nM
930 nM | COC(=O)C1=C(C)NC(C)=C(C(=O)O)C1c1cccc([N+](=O)[O-])c1 (stereo unspecified) | 900 nM
21 nM | COC(=O)C1=C(C)NC(C)=C(C(=O)OCC2CC2)C1c1cccc([N+](=O)[O-])c1 (stereo unspecified) | 28 nM
10 nM | C=C(C)C(=O)OCCOC(=O)C1=C(C)NC(C)=C(C(=O)OCC)C1c1cccc([N+](=O)[O-])c1 (stereo unspecified) | 10 nM
47 nM | C=C(C)CCOC(=O)C1=C(C)NC(C)=C(C(=O)OC)C1c1cccc([N+](=O)[O-])c1 (stereo unspecified) | 23 nM

IC50 [2] | Structure (SMILES) | IC50 [1]
12 nM | COC(=O)C1=C(C)NC(C)=C(C(=O)OCCOCc2ccccc2)C1c1cccc([N+](=O)[O-])c1 (stereo unspecified) | 9 nM
35 nM | C#CCCOC(=O)C1=C(C)NC(C)=C(C(=O)OC)C1c1cccc([N+](=O)[O-])c1 (stereo unspecified) | 31 nM
15 nM | C=CCOC(=O)C1=C(C)NC(C)=C(C(=O)OC)C1c1cccc([N+](=O)[O-])c1 (stereo unspecified) | 15 nM
96 nM | CCOC(=O)C1=C(C)NC(COC)=C(C(=O)OC)C1c1cccc([N+](=O)[O-])c1 (stereo unspecified) | 14 nM
22 nM | COC(=O)C1=C(C)NC(C)=C(C(=O)OCCCl)C1c1cccc([N+](=O)[O-])c1 (stereo unspecified) | 26 nM
45 nM | CCOC(=O)C1=C(C)NC(CO)=C(C(=O)OCC)C1c1cccc([N+](=O)[O-])c1 (stereo unspecified) | 49 nM
137 nM | CCOC(=O)C1=C(C)NC(C)=C(C(=O)OCCC#N)[C@@H]1c1cccc([N+](=O)[O-])c1 | 50 nM
589 nM | COC(=O)C1=C(C)NC(C)=C(C(=O)OCCC#N)[C@H]1c1cccc([N+](=O)[O-])c1 | 143 nM
615 nM | CCOC(=O)C1=C(C)NC(C(OCC)OCC)=C(C(=O)OCC)C1c1cccc([N+](=O)[O-])c1 (stereo unspecified) | 460 nM
21 nM | COC(=O)C1=C(C)NC(C)=C(C(=O)OCC(F)(F)F)C1c1cccc([N+](=O)[O-])c1 (stereo unspecified) | 16 nM
20 nM | CCCCC1=C(C(=O)OCC)C(c2cccc([N+](=O)[O-])c2)C(C(=O)OCC)=C(C)N1 (stereo unspecified) | 20 nM
82 nM | CCOC(=O)C1=C(C)NC(C)=C(C(=O)OCCOC)C1c1cccc([N+](=O)[O-])c1 (stereo unspecified) | 16 nM
53 nM | CCOC(=O)C1=C(C)NC(CCl)=C(C(=O)OCC)C1c1cccc([N+](=O)[O-])c1 (stereo unspecified) | 10 nM
170 nM | CCOC(=O)C1=C(C)NC(COC(=O)c2ccccc2)=C(C(=O)OCC)C1c1cccc([N+](=O)[O-])c1 (stereo unspecified) | 210 nM
1920 nM | CCOC(=O)C1=C(C)OC(C)=C(C(=O)OCC)C1c1cccc([N+](=O)[O-])c1 | > 4000 nM
